{
  "source": "ChEMBL document CHEMBL1156656",
  "about": "“HIV-1 ribonuclease H inhibitory phenolic glycosides from Eugenia hyemalis” (J Nat Prod, 2008)",
  "key": {"[1]": {"experiment": "Inhibition of human RNase H by FRET assay", "procedure,_shortened": "(§1)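 RNase H enzymes (HIV-1, HIV-2, human) assayed by high-throughput fluorescence resonance energy transfer (FRET) cleavage assay; extracts run in presence of 1% bovine serum albumin.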"}, "[2]": {"experiment": "Inhibition of HIV1 RNase H by FRET assay", "parameters": "species or system Human immunodeficiency virus 1", "procedure,_shortened": "as §1"}, "Escherichia coli": {"system": "Escherichia coli", "experiment": "Inhibition of Escherichia coli RNase H by FRET assay"}, "[3]": {"experiment": "Inhibition of HIV2 RNase H by FRET assay", "parameters": "species or system Human immunodeficiency virus 2", "procedure,_shortened": "as §1"}, "[4]": {"system": "Human immunodeficiency virus", "experiment": "Antiviral activity against HIV-RF in human CEM-SS cells assessed as cytopathogenicity at 20 ug/ml", "type": "functional, organism-based", "procedure,_shortened": "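Human CEM-SS T cells infected with HIV-1 strain RF; XTT-based cell viability read-out of protection from viral cytopathic effect; highest dose tested 20 μg/mL.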"}},
  "note": "Calls of active or inactive are those of the source. The rule behind the calls is not given here.",
  "data": [
    {"smiles": "O=C(OC[C@H]1O[C@@H](Oc2ccc(O)cc2)[C@H](OC(=O)c2cc(O)c(O)c(O)c2)[C@@H](OC(=O)c2cc(O)c(O)c(O)c2)[C@@H]1O)c1cc(O)c(O)c(O)c1", "note": "[HYEMALOSIDE A]", "values": [
      {"measurement": "IC50", "setting": "[1]", "value": 0.18, "unit": "µM"},
      {"measurement": "IC50", "setting": "[2]", "value": 1.46, "unit": "µM"},
      {"measurement": "Activity", "setting": "Escherichia coli", "value": "inactive"},
      {"measurement": "IC50", "setting": "[3]", "value": 0.58, "unit": "µM"}
    ]},
    {"smiles": "O=C(OC[C@H]1O[C@@H](Oc2ccc(O)cc2)[C@H](OC(=O)c2cc(O)c(O)c(O)c2)[C@@H](O)[C@@H]1O)c1ccc(O)cc1", "note": "[HYEMALOSIDE B]", "values": [
      {"measurement": "IC50", "setting": "[1]", "value": 2.44, "unit": "µM"},
      {"measurement": "IC50", "setting": "[2]", "value": "> 18.3", "unit": "µM"},
      {"measurement": "Activity", "setting": "Escherichia coli", "value": "inactive"},
      {"measurement": "IC50", "setting": "[3]", "value": 3.32, "unit": "µM"}
    ]},
    {"smiles": "O=C(OC[C@H]1O[C@@H](OC(=O)c2cc(O)c(O)c(O)c2)[C@H](OC(=O)c2cc(O)c(O)c(O)c2)[C@@H](O)[C@@H]1O)c1cc(O)c(O)c(O)c1", "values": [
      {"measurement": "IC50", "setting": "[1]", "value": 0.55, "unit": "µM"},
      {"measurement": "IC50", "setting": "[2]", "value": 10.2, "unit": "µM"},
      {"measurement": "Activity", "setting": "Escherichia coli", "value": "inactive"},
      {"measurement": "IC50", "setting": "[3]", "value": 0.28, "unit": "µM"}
    ]},
    {"smiles": "C[C@H]1O[C@H](Oc2c(-c3ccc(O)cc3)oc3cc(O)cc(O)c3c2=O)[C@@H](O)[C@@H](OC(=O)c2cc(O)c(O)c(O)c2)[C@H]1O", "values": [
      {"measurement": "IC50", "setting": "[1]", "value": 7.25, "unit": "µM"},
      {"measurement": "IC50", "setting": "[2]", "value": "> 17.1", "unit": "µM"},
      {"measurement": "Activity", "setting": "Escherichia coli", "value": "inactive"},
      {"measurement": "IC50", "setting": "[3]", "value": 9.12, "unit": "µM"}
    ]},
    {"smiles": "C[C@H]1O[C@H](Oc2c(-c3ccc(O)cc3)oc3cc(O)cc(O)c3c2=O)[C@@H](OC(=O)c2cc(O)c(O)c(O)c2)[C@@H](O)[C@H]1O", "values": [
      {"measurement": "IC50", "setting": "[1]", "value": 3.03, "unit": "µM"},
      {"measurement": "IC50", "setting": "[2]", "value": "> 17.1", "unit": "µM"},
      {"measurement": "Activity", "setting": "Escherichia coli", "value": "inactive"},
      {"measurement": "IC50", "setting": "[3]", "value": 3.38, "unit": "µM"}
    ]},
    {"smiles": "O=C(O[C@H]1[C@H](Oc2ccc(O)cc2)O[C@H](CO)[C@@H](O)[C@@H]1O)c1cc(O)c(O)c(O)c1", "values": [
      {"measurement": "IC50", "setting": "[1]", "value": "> 23.5", "unit": "µM"},
      {"measurement": "IC50", "setting": "[2]", "value": "> 23.5", "unit": "µM"},
      {"measurement": "Activity", "setting": "Escherichia coli", "value": "inactive"},
      {"measurement": "IC50", "setting": "[3]", "value": "> 23.5", "unit": "µM"}
    ]},
    {"smiles": "O=C(O[C@H]1[C@H](O)[C@@H](O)[C@H](Oc2ccc(O)cc2)O[C@@H]1CO)c1cc(O)c(O)c(O)c1", "values": [
      {"measurement": "Activity", "setting": "[4]", "value": "inactive"},
      {"measurement": "IC50", "setting": "[1]", "value": "> 23.5", "unit": "µM"},
      {"measurement": "IC50", "setting": "[2]", "value": "> 23.5", "unit": "µM"},
      {"measurement": "Activity", "setting": "Escherichia coli", "value": "inactive"},
      {"measurement": "IC50", "setting": "[3]", "value": "> 23.5", "unit": "µM"}
    ]},
    {"smiles": "O=C(OC[C@H]1O[C@@H](Oc2ccc(O)cc2)[C@H](OC(=O)c2cc(O)c(O)c(O)c2)[C@@H](O)[C@@H]1O)c1cc(O)c(O)c(O)c1", "values": [
      {"measurement": "IC50", "setting": "[1]", "value": 0.55, "unit": "µM"},
      {"measurement": "IC50", "setting": "[2]", "value": 5.05, "unit": "µM"},
      {"measurement": "Activity", "setting": "Escherichia coli", "value": "inactive"},
      {"measurement": "IC50", "setting": "[3]", "value": 0.28, "unit": "µM"}
    ]},
    {"smiles": "O=C(OC[C@H]1O[C@@H](Oc2ccc(O)cc2)[C@H](OC(=O)c2cc(O)c(O)c(O)c2)[C@@H](O)[C@@H]1OC(=O)c1cc(O)c(O)c(O)c1)c1cc(O)c(O)c(O)c1", "values": [
      {"measurement": "IC50", "setting": "[1]", "value": 0.04, "unit": "µM"},
      {"measurement": "IC50", "setting": "[2]", "value": 0.68, "unit": "µM"},
      {"measurement": "Activity", "setting": "Escherichia coli", "value": "inactive"},
      {"measurement": "IC50", "setting": "[3]", "value": 0.1, "unit": "µM"}
    ]},
    {"smiles": "O=C(O[C@@H]1[C@@H](OC(=O)c2cc(O)c(O)c(O)c2)[C@H](Oc2ccc(O)cc2)O[C@@H]2COC(=O)c3cc(O)c(O)c(O)c3-c3c(cc(O)c(O)c3O)C(=O)O[C@@H]12)c1cc(O)c(O)c(O)c1", "note": "[HYEMALOSIDE C]", "values": [
      {"measurement": "IC50", "setting": "[1]", "value": 0.07, "unit": "µM"},
      {"measurement": "IC50", "setting": "[2]", "value": 1.19, "unit": "µM"},
      {"measurement": "Activity", "setting": "Escherichia coli", "value": "inactive"},
      {"measurement": "IC50", "setting": "[3]", "value": 0.84, "unit": "µM"}
    ]},
    {"smiles": "O=C(OC[C@H]1O[C@@H](Oc2c(-c3ccc(O)cc3)oc3cc(O)cc(O)c3c2=O)[C@H](O)[C@@H](O)[C@@H]1O)c1cc(O)c(O)c(O)c1", "values": [
      {"measurement": "IC50", "setting": "[1]", "value": 9.5, "unit": "µM"},
      {"measurement": "IC50", "setting": "[2]", "value": "> 16.6", "unit": "µM"},
      {"measurement": "Activity", "setting": "Escherichia coli", "value": "inactive"},
      {"measurement": "IC50", "setting": "[3]", "value": 5.19, "unit": "µM"}
    ]},
    {"smiles": "C[C@@H]1O[C@@H](Oc2c(-c3ccc(O)c(O)c3)oc3cc(O)cc(O)c3c2=O)[C@H](O)[C@H](O)[C@H]1O", "note": "[QUERCITRIN]", "values": [
      {"measurement": "IC50", "setting": "[1]", "value": 12.5, "unit": "µM"},
      {"measurement": "IC50", "setting": "[2]", "value": "> 22.3", "unit": "µM"},
      {"measurement": "Activity", "setting": "Escherichia coli", "value": "inactive"},
      {"measurement": "IC50", "setting": "[3]", "value": 21.3, "unit": "µM"}
    ]}
  ]
}
